High-throughput results as filed in PubChem BioAssay.
Sampled rows, rich in hits. Any-hit rate of the full collection: about 2.5%.
FGF22 binding: FGF22 (human) thermal shift binding; Q9HCT0; recombinant FGF22 thermal shift, SYPRO orange fluorescence; percent of sucrose octasulfate shift, DMSO zero; activity (Tm shift, normalised), % at 9.99 µM; hit rate 1.5% among 340,000; AID 651658;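 active = mean Tm shift, scaled 0 neutral to 100 positive control, at about 1.3% or above, every replicate too, limit read from the data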
Target sequence (Q9HCT0 whole entry, looked up): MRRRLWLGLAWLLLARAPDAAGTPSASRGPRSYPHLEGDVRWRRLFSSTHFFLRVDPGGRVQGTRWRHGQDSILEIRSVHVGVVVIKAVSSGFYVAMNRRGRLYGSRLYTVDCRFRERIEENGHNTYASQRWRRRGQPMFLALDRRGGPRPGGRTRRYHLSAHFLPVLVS
SIRT5 block: blocks human SIRT5 desuccinylation of peptide; Q9NXA8; Purified SirT5, succinyl-peptide AMC, trypsin-coupled fluorescence; inhibition, % at 15 µM; hit rate 1.1% among 330,000; in the data active = inhibition above about 15%
Target sequence (Q9NXA8 whole entry, looked up): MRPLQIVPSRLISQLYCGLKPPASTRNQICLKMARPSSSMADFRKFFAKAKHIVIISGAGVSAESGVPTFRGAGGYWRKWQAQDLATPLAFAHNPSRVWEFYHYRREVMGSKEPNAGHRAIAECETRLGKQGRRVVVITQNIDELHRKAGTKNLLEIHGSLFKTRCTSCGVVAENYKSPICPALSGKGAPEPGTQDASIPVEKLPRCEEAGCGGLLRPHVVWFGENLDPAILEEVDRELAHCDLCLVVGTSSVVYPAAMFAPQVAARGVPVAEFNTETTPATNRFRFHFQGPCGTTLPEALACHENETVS
S100A4 MyoIIA: blocks human S100A4 binding to myosin IIA peptide. P26447. S100A4/TAMRA-MyoIIA peptide fluorescence polarization. inhibition, % at 10.7 µM. hit rate 0.14% among 360,000;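 active = mean inhibition of at least 70% across replicates, with every replicate also reaching that level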
Target sequence (P26447 whole entry, looked up): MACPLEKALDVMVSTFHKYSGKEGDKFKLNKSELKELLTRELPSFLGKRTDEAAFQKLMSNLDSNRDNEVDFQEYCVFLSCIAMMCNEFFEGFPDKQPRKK
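Material: S100A4 monomer (human). Medium: Calcium-containing HEPES buffer, pH 7.2. Probe or stimulus: labelled myosin peptide probe, 5 nM. Compound dosing: one concentration per compound. Timing: polarization read 5 min after assay mix addition, stable 5–60 min. Benchmarks: DMSO as neutral control, TFP as positive control.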
E-sel inducer: E-selectin induction on HUVECs; HUVEC E-selectin immunofluorescence imaging; normalized: neutral wells 0, TNF-alpha wells 100; activation, % at 7.58 µM; hit rate 0.37% among 260,000; AID 686992;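 active = mean E-selectin-positive cell signal at least 10% of the positive control, reached in at least 60% of replicates, without over 20% cell loss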
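Material: HUVEC primary endothelial cells; Amount: 3,000 cells per well; Dosing: single concentration; Medium: EGM-2 growth medium on 0.1% gelatin-coated wells; Read-out basis: percent E-selectin-positive cells; Signal: immunofluorescence imaging; Control set: TNF-alpha, DMSO.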
miR-122 sensor: blocks miR-122 activity in Huh7 sensor cells; activation (reporter increase), % at 12.5 µM; hit rate 0.3% among 340,000; Huh7 miR-122 Renilla luciferase sensor, 48 h; neutral wells = 0, positive control = 100;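 active = mean replicate activation score at least 90 and every replicate individually at or above 90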;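 note: higher luciferase means less miR-122 activity so hits act as miR-122 inhibitors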
Numbers without * were called inactive; · = no result given; [ ] = dose if it differs, or a comment.

SMILES	FGF22 binding	SIRT5 block	S100A4 MyoIIA	E-sel inducer	miR-122 sensor
O=C(CCl)Nc1cccc(Oc2cnccn2)c1	0.1	-0.6	-0.8	-0.1	-6.1
O=C(C[C@H]1C[C@H]2c3cc(NC(=O)c4ccc5c(c4)OCO5)ccc3O[C@H]2[C@H](CO)O1)NCc1ccc(Cl)cc1	-0.4	-0.1	0.9	-0.3	-3.9[16.7 µM]
COc1ccc(S(=O)(=O)Nc2ccc3c(c2)CC(=O)N([C@@H](C)CO)C[C@@H](C)[C@H](CN(C)CC2CCCCC2)O3)cc1	0.0	23.9*	2.4	-0.6	-9.8[16.7 µM]
CCCCCCCn1c(=N)n(CC(O)c2ccco2)c2ccccc21 (centres undefined)	43.7*	-0.3	-25.9	0.1	-0.5
C[C@@H]1CN([C@@H](C)CO)S(=O)(=O)c2ccc(/C=C/c3ccccc3)cc2O[C@@H]1CN(C)C(=O)Nc1ccc(F)cc1	0.6	16.6*	-10.6	-0.1	-12.2[16.7 µM]
NC(=O)c1ccc(NC(=O)CCCc2nc(-c3ccccc3Cl)no2)cc1	·	18.1*	6.4	·	2.8
O=C(Cc1ccccn1)N[C@@H]1CC[C@@H](CCNS(=O)(=O)c2cccc(F)c2)O[C@H]1CO	-0.3	4.2	131.7*	0.4	-13.3[16.7 µM]
C[C@H](CO)N1C[C@H](C)[C@H](CN(C)C(=O)Nc2ccccc2C(F)(F)F)OCc2cnnn2CCCC1=O	0.8	15.8*	2.5	·	4.2[16.7 µM]
Cc1cccc(-c2ccc([C@@H]3[C@@H](CO)N4CCCCN(S(=O)(=O)c5ccccc5C)C[C@@H]34)cc2)c1	-0.1	-0.5	0.3	-0.8	16.7[16.7 µM]
Cc1ccc(C)c2sc(NC(=O)CN3C(=O)CCC3=O)nc12	43.2*	-3.0	-4.0	0.5	-6.9
C[C@@H]1CN([C@@H](C)CO)C(=O)c2cc(C3=CCCC3)cnc2O[C@@H]1CN(C)C(=O)C1CCC1	0.0	0.6	1.3	-0.4	-4.8[16.7 µM]
C[C@@H]1CN([C@@H](C)CO)S(=O)(=O)c2ccc(C#Cc3ccc(F)cc3)cc2O[C@H]1CN(C)C(=O)NC1CCCCC1	-0.3	18.8*	-2.3	-1.3	1.7[16.7 µM]
CO[C@@H]1CN(C)C(=O)c2cc(NC(=O)CC(F)(F)F)ccc2OC[C@H](C)N(S(=O)(=O)c2cn(C)cn2)C[C@@H]1C	0.0	15.7*	27.4	-0.3	·
O=C(C[C@H]1C=C[C@H](NC(=O)CN2CCOCC2)[C@H](CO)O1)NCCc1ccccc1	0.2	17.0*	2.8	-0.2	·
O=C(Cc1ccccn1)NCC[C@@H]1CC[C@H](NS(=O)(=O)c2ccc(F)cc2)[C@H](CO)O1	0.2	-5.1	-12.3	-1.9	·
CC1(C)CC(=O)c2cc(C(=O)NCc3ccco3)c(=O)n(-c3ccccc3)c2C1	·	·	·	·	-4.6
O=C(O)C1Cc2ccccc2CN1C(=O)COc1ccc(Cl)cc1 (centres undefined)	43.3*	4.8	0.2	·	-3.0
Cc1ccc(S(=O)(=O)N[C@H]2C=C[C@H](CC(=O)N3CCC(Cc4ccccc4)CC3)O[C@@H]2CO)cc1	-0.4	5.9	20.8	-2.6	-15.8[16.7 µM]
COc1ccc(S(=O)(=O)N(C)C[C@H]2OCCCC[C@@H](C)Oc3ccc(NC(=O)Nc4c(C)noc4C)cc3C(=O)N([C@@H](C)CO)C[C@@H]2C)cc1	0.0	3.1	-4.7	0.0	9.3[16.7 µM]
Cc1cccc(C)c1NC(=O)COC(=O)c1cc(=O)[nH]c2ccccc12	0.1	16.7*	5.9	1.6	·
CO[C@@H]1CN(C)C(=O)c2cc(NC(=O)c3nc4ccccc4s3)ccc2OC[C@@H](C)N(Cc2cccnc2)C[C@@H]1C	-0.2	·	35.7	0.0	·
COc1ccc(-c2nc(-c3cccc(C)c3)no2)cc1OC	0.0	17.0*	-3.8	·	·
COc1ccc(C2Nc3ccccc3C(=O)N2NS(C)(=O)=O)c(OC)c1 (centres undefined)	0.0	15.1*	-5.9	-0.4	·
O=C(Nc1cccc2ccccc12)/C(=C/c1ccc([N+](=O)[O-])cc1)NC(=O)c1ccccc1	·	·	·	0.1	238.0*
COc1ccc2c3c(n(C)c2c1)[C@H](CO)N(C(=O)Nc1ccccc1F)CC31CN(C(C)=O)C1	0.0	·	0.5	0.4	·
SMILES	FGF22 binding	SIRT5 block	S100A4 MyoIIA	E-sel inducer	miR-122 sensor
COc1ccc(CNC(=O)CN2CCN(S(=O)(=O)c3cccs3)CC2)cc1OC	43.4*	-4.4	3.1	·	-5.8
CC1=CC(C)C2(CO)COC(c3ccc(O)cc3)C1C2C (centres undefined)	43.2*	-0.1	4.5	-0.4	-3.9
C[C@@H]1CN([C@H](C)CO)C(=O)Cc2cc(NC(=O)C3CCCCC3)ccc2O[C@H]1CN(C)Cc1ccc(C(=O)O)cc1	0.0	0.3	25.2	0.7	-5.4[16.7 µM]
COc1cc(/C=C2\S/C(=N/S(=O)(=O)Cc3ccccc3)NC2=O)c([N+](=O)[O-])cc1OC	1.0	2.6	-4.7	2.3	8.9
COCC(=O)NC[C@H]1[C@@H](c2ccc(C3=CCCC3)cc2)[C@H](CO)N1C(=O)C1CC1	0.4	1.7	-1.1	-0.1	-33.3[16.7 µM]
CC(C)NC(=O)N(C)C[C@@H]1Oc2ccc(NC(=O)CCN3CCOCC3)cc2C(=O)N([C@H](C)CO)C[C@H]1C	0.3	-2.7	5.3	65.5*	3.0[16.7 µM]
C[C@@H]1CN([C@@H](C)CO)C(=O)c2cc(NC(=O)Cc3cn(C)c4ccccc34)ccc2O[C@H]1CN(C)Cc1ccc(C(=O)Nc2ccccc2N)cc1	-0.2	16.7*	-44.5	0.6	14.8[16.7 µM]
CCOC(=O)C(NC(C)=O)(Nc1ccc(S(=O)(=O)Nc2nccs2)cc1)C(F)(F)F (centres undefined)	·	·	·	·	-9.4
Cc1cc(CSc2ccccc2)ccc1NC(=O)c1ccc(C)c([N+](=O)[O-])c1	43.4*	-1.7	1.6	·	·
Cc1cccc(NC(=O)NCCN2CCCCC2)c1	-0.2	2.0	-67.8	·	-3.4
N#C[C@@H]1[C@H](c2ccc(C3=CCCCC3)cc2)[C@H](CO)N1C(=O)c1cccc(F)c1	0.2	3.2	-12.9	-0.8	·
O=C(CCN1CCCCC1)NCC[C@@H]1CC[C@H](NC(=O)C2CCC2)[C@@H](CO)O1	-0.4	1.1	3.9	-0.5	18.8[16.7 µM]
CC(C)NC(=O)N(C)C[C@@H]1Oc2ccc(NC(=O)Cn3cnnn3)cc2C(=O)N([C@@H](C)CO)C[C@H]1C	·	·	·	17.9	-6.5[16.7 µM]
O=C(Nc1ccc2c(c1)[C@H]1C[C@H](CC(=O)N3CCc4ccccc4C3)O[C@H](CO)[C@H]1O2)NC1CCCC1	-0.2	-2.1	3.0	-0.2	-3.8[16.7 µM]
C[C@@H]1CN([C@H](C)CO)C(=O)c2cccc(NS(C)(=O)=O)c2O[C@H]1CN(C)CC1CCCCC1	-0.1	2.5	8.1	0.7	40.0[16.7 µM]
C[C@@H]1CN([C@@H](C)CO)C(=O)c2cc(NC(=O)CCN3CCOCC3)ccc2O[C@H]1CN(C)Cc1ccncc1	-0.2	-4.1	24.8	31.5*	-1.4[16.7 µM]
CCCN1C(=O)S/C(=C/c2ccc(N3CCOCC3)o2)C1=O	0.0	1.4	-4.7	0.1	0.1
CO[C@H]1CN(C)C(=O)c2ccc(NS(=O)(=O)c3ccc(Cl)cc3)cc2OC[C@H](C)N(C(=O)NC(C)C)C[C@@H]1C	-0.4	0.7	-6.0	-0.4	1.4[16.7 µM]
COc1ccc2nc3ccccc3nc2c1NC(=O)c1ccccc1Cl	42.9*	-1.1	0.6	·	·
Cc1cn(CC(=O)NCCCN2CCCC2=O)c(=O)[nH]c1=O	0.0	-0.6	2.3	0.1	4.0
